This note sets out measurements from publication PMC4317570 (Cell metabolism, 2015).

Assay [1] deals with RORγ LBD. Description: Fluorescein-NCOA2 coactivator peptide recruitment, fluorescence polarization. It is filed as biochemical. The following applies: fluoresceinated NCOA2 peptide, holo vs apo receptor. For orientation: In fluorescence polarisation assays a small probe gives low polarisation when free and higher when bound to something large.
For assay [2], the system named is RORγ LBD. Description: CD thermal denaturation of RORγ LBD, apo vs holo. It is filed as binding. The following applies: holo vs apo receptor.
In assay [3] the test system is Sc4mol-/- naïve CD4+ T cells. Description: Th17 cell polarization of RORγt-cre Sc4mol-/- naïve CD4+ T cells. Type of assay: cell-based, mouse.
The target in assay [4] is T1, RORγ (Mus musculus, UniProt P51450).
T1 sequence (P51450 267-516 limits assumed): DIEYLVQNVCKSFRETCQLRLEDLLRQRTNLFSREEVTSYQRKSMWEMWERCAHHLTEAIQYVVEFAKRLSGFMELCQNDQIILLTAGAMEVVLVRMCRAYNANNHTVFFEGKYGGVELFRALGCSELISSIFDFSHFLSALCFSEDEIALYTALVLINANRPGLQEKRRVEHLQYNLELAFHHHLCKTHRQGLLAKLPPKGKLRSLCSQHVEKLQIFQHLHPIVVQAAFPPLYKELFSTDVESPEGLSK
Description: RORγ reporter assay in mammalian cells. It is filed as cell-based. The following applies: mammalian cells (HEK293T). A digest of the protocol: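 HEK293T cells are co-transfected with a RORγ-gal4 fusion plus a GAL4 UAS firefly luciferase reporter (luc2p) and exposed to test compound. Luciferase activity is the read-out. Data are averages of technical triplicates ± standard deviation, representative of n=6 experiments. Statistics use two-tailed unpaired Student's t-test on aggregated experiments.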

In assay [5] the target is RORγ (Mus musculus, UniProt P51450). Description: RORγ-gal4/UAS luciferase reporter in insect cells grown in sterol-free CDM. Type of assay: cell-based. A digest of the protocol: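 Drosophila Kc167 cells are kept in continuous culture in lipid-free chemically defined medium: 40% Grace's medium, 10% Murashige–Skoog micronutrients, 1% NEAS, 1 mM pyruvate, 2% ITS-A and 1% Pluronic F-68. Cells are transiently transfected with RORγ-gal4 plus a UAS luc2p firefly luciferase reporter (minimal hsp70 promoter), then treated with test compound. EC50 is derived from reporter activity. Each compound is tested at least twice in technical triplicates ± standard deviation.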

Assay [6] deals with RORγ reporter activity in U937ROR cells. Type of assay: cell-based. The note with it: media supplemented with exogenous cholesterol.
Assay [7] deals with RORγ LBD. Description: Competition binding with fluorescein-labeled 25-hydroxycholesterol. The following applies: recombinant RORγ.
For assay [8], the system named is RORγ reporter activity in SXLT cells. Description: Full length RORγ reporter. The note with it: media supplemented with compound, Fdft1-/- SXLT cells. Type of assay: cell-based. A digest of the protocol:
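Fdft1−/− SXLT cells are transfected with a full-length RORγ construct driving a firefly luciferase reporter from an endogenous Il-23r enhancer element. Test compound is added to the medium, and luciferase activity is read. Data are technical triplicates ± standard deviation, representative of n=4 experiments. Comparison is by two-tailed unpaired Student's t-test on aggregated experiments.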

As to `CC(C)CCC[C@@H](C)[C@H]1CC[C@H]2C3=CCC4[C@H](C(=O)O)[C@@H](O)CC[C@]4(C)[C@H]3CC[C@]12C` (stereo partly drawn) [4ACD7, 4α-carboxy-cholest-7-en-3β-ol], the “Co-activator peptide recruitment to RORγ” value in the assay with RORγ LBD [1] is given as “promote the recruitment”. In the assay with RORγ LBD [2], the “Thermal stability of the RORγ LBD” value was “increase stability”.

In the case of `CC(C)=CCC[C@@H](C)[C@H]1CC[C@H]2C3=C(CC[C@]12C)[C@@]1(C)CCC(O)[C@@](C)(C(=O)O)C1CC3` (stereo partly drawn) [4ACD8, 4α–carboxy, 4β-methyl-cholesta-8,24-dien-3-ol], the “Co-activator peptide recruitment to RORγ” value with RORγ LBD [1] is “promoted co-activator peptide recruitment”. In addition, the “Th17 cell differentiation in Sc4mol-/- naïve CD4+ T cells” value in assay [3] (1 μM added to media) is recorded as “rescues Th17 cell differentiation”. Also, in the assay with RORγ LBD [2], the “Thermal stability of the RORγ LBD” value is listed as “increased the thermal stability”. For the same molecule, the “RORγ reporter activity in mammalian cells” value at RORγ [4] is given as “specific agonist activity”.

Usually EC50 stands for the concentration that produces a half-maximal response. A lower EC50 goes with greater potency. As to `CC(C)=CCC[C@@H](C)[C@H]1CC[C@@]2(C)C3=CCC4[C@](C)(C=O)C(O)CC[C@]4(C)[C@H]3CC[C@]12C` (stereo partly drawn) [4α–formyl,4β,14α-dimethyl-cholesta-7,24-dien-3-ol], the concentration giving a half-maximal response (EC50) at RORγ [5] fell in the range of 0.15 to 0.5 µM. In addition, on RORγ [4], the “RORγ reporter activity in mammalian cells” value is on record as “no activity”.

Consider `CC(C)=CCCC(C)C1CCC2(C)C3=CCC4C(C)(CO)C(O)CCC4(C)C3CCC12C` (stereo not drawn) [4α–hydroxymethyl,4β,14α-dimethyl-cholesta-7,24-dien-3-ol], for which the “RORγ reporter activity in mammalian cells” value at RORγ [4] is on record as “no activity”.

As for `CC(C)=CCC[C@@H](C)[C@H]1CC=C2C3=C(CC[C@@]21C)[C@@]1(C)CCC(O)C(C)(C)C1CC3` (stereo partly drawn) [FF-MAS, 4α,4β-dimethyl-cholesta-8,14,24-trien-3-ol, reference compound], the “RORγ reporter activity in mammalian cells” value on RORγ [4] was “weak agonist”.

As to `C=CCN(C)CCCCCCOc1ccc(C(=O)c2ccc(Br)cc2)c(F)c1.O=C(O)/C=C/C(=O)O` [Ro 48-8071 fumarate], the “RORγ reporter activity in U937ROR cells” value in assay [6] is on record as “inhibited in a dose dependent fashion”.

In the case of `CC(C)=CCC[C@@H](C)[C@H]1CC[C@H]2C3=C(CC[C@]12C)[C@@]1(C)CCC(O)C(C)(C)C1CC3` (stereo partly drawn) [T-MAS, 4α,4β-dimethyl-cholesta-8,24-dien-3-ol], the “Binding to RORγ” value in the assay with RORγ LBD [7] is listed as “bind very weakly if at all”.

As for `CC(C)CCC[C@@H](C)[C@H]1CC[C@H]2[C@@H]3CC=C4C[C@@H](O)CC[C@]4(C)[C@H]3CC[C@]12C` [cholesterol, reference compound], the “Th17 polarization defect of Sc4mol-/- T cells” value in assay [3] (supplementation of media) is recorded as “could not be alleviated”.

On to `CC(C)=CCC[C@@H](C)[C@H]1CC[C@@]2(C)C3=C(CC[C@]12C)[C@@]1(C)CC[C@H](O)C(C)(C)[C@@H]1CC3` [lanosterol, 14α,4α,4β-trimethyl-cholesta-8,24-dien-3-ol], for which the “RORγ reporter activity in insect cells” value at RORγ [5] (higher concentrations) is recorded as “significant RORγ reporter activity”; on RORγ [5] (physiological concentrations (1 μM)) it was “little to no activity”.

Regarding `CC[C@H](C)C(=O)O[C@H]1C[C@@H](C)C=C2C=C[C@H](C)[C@H](CC[C@@H]3C[C@@H](O)CC(=O)O3)[C@H]21` [lovastatin], in assay [6], the “RORγ reporter activity in U937ROR cells” value is “inhibited in a dose dependent fashion”.

For `CC(C)=CCC/C(C)=C/CC/C(C)=C/CC/C=C(\C)CC/C=C(\C)CCC=C(C)C` [squalene], the “Rescue of full length RORγ reporter activity in SXLT cells” value in assay [8] is on record as “partially rescue”.
